The record followed here is ChEMBL document CHEMBL4406863, “Effective Virtual Screening Strategy toward heme-containing proteins: Identification of novel IDO1 inhibitors” (Eur J Med Chem, 2019).

The source made the active and inactive calls. The calls are words filed in the database; no cut-off is given here.

In data set [1] the target is Tryptophan 2,3-dioxygenase (Homo sapiens) (UniProt P48775). Description: Inhibition of IFN-gamma-induced human TDO2 transfected in HeLa cells at 10 times IDO1 IC50 concentration using L-tryptophan as substrate incubated for 24 hrs relative to control. It is filed as cell-based. An outline of the steps:
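HeLa cells transfected for 24 h with a human TDO2 plasmid, then reseeded at 5 × 10^3/well. After 6 h, IFN-γ and compounds added in medium with […] for 24 h. Supernatant treated with 6.1 N TCA at 50 °C for 30 min and centrifuged; kynurenine read with p-dimethylaminobenzaldehyde at 480 nm.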

The subject of data set [2] is CT26. Description: Antitumor activity against mouse CT26 cells xenografted in immunodeficient BALB/c nude mouse assessed as reduction in tumour growth at 25 mg/kg, ip administered every two days for 17 days and measured at day 17 by vernier caliper method. In kind it is functional, organism-based.
Data set [3] is described as follows: Cytotoxicity against human HeLa cells assessed as survival rate at 30 uM incubated for 24 hrs by MTT assay relative to control. The following applies: read-out: Activity. In kind it is cell-based. A general note: Tetrazolium assays rely on reduction of a dye to a coloured formazan, in cell work by metabolically active cells.
For data set [4], the target named is Indoleamine 2,3-dioxygenase 1 (Homo sapiens, UniProt P14902). Briefly: Inhibition of IDO1 in IFN-gamma stimulated human HeLa cells assessed as reduction in kynurenine production using L-tryptophan as substrate incubated for 24 hrs. In kind it is cell-based.
Chain of Indoleamine 2,3-dioxygenase 1 (P14902 whole entry): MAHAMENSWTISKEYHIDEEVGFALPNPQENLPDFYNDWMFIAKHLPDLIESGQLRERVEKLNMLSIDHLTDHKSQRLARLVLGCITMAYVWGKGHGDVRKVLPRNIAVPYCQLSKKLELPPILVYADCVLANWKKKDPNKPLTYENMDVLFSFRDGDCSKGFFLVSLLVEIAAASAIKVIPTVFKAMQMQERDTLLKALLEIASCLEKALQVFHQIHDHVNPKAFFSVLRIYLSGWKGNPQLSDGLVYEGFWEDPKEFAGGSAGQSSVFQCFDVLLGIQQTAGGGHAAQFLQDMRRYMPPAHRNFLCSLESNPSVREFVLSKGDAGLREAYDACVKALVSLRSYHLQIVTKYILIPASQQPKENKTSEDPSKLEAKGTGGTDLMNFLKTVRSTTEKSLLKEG
For data set [5], the target named is Indoleamine 2,3-dioxygenase 1 (Mus musculus) (UniProt P28776). Description: Reversal of IDO1-mediated immunosuppression in mouse CT26 co-cultured with T-cells assessed as ConA- stimulated differentiation of Treg cells at 0.3 uM measured after 48 hrs by FOXP3-APC based flow cytometry analysis (reference value: 11.4 %). (In general: A flow cytometer gives signals particle by particle.)
Chain of Indoleamine 2,3-dioxygenase 1 (Mus musculus) (P28776 whole entry, looked up): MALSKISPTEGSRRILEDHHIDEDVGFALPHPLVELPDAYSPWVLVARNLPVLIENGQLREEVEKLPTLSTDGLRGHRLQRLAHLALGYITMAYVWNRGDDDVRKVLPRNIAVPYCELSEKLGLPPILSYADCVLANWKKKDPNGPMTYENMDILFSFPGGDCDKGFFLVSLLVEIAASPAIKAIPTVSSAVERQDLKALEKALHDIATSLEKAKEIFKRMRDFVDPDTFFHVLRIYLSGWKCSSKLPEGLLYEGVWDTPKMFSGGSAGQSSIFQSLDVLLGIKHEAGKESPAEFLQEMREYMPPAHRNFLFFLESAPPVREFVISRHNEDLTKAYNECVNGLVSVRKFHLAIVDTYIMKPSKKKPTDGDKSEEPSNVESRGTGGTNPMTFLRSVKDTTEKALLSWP

Data set [6] has the same target. Briefly: Reversal of IDO1-mediated immunosuppression in mouse CT26 co-cultured with T-cells assessed as increase in T cell proliferation measured after 48 hrs by MTT assay. The procedure, abridged: (§1)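 CT26 cells (1 × 10^5/well) exposed to compound ([…]) in medium with […] for 48 h. BALB/c splenic T cells resuspended in a 1:1 mix of this supernatant and RPMI/10% FBS with […] for 48 h. IFN-γ measured by ELISA; proliferation by MTT (1 mg/mL, 4 h, 37 °C, DMSO, 570 nm). Three replicate wells, mean ± SEM.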

The test system of a further data set is HeLa. Description: Effect on IDO1 expression in IFN-gamma-stimulated human HeLa cells at 3 times IDO1 IC50 for 24 hrs by western blot analysis. In kind it is functional, cell-based. The procedure, abridged:
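HeLa cells (2 × 10^5/well) exposed to human IFN-γ 100 ng/mL with or without compound for 24 h. Lysis in 50 mM Tris-HCl pH 8.0 with detergents and protease inhibitors, then 10% SDS-PAGE and PVDF transfer. Membrane blocked with 5% milk and probed with anti-IDO antibody and HRP secondary; band intensity quantified.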

In data set [7] the test system is Mus musculus. Description: Induction of apoptosis in BALB/c mouse xenografted with CT26 cells assessed as nuclear chromatin condensation at 50 mg/kg via oral gavage for 17 days by H&E staining based analysis. In kind it is functional, organism-based. The procedure, abridged:
(§2)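 Tumor tissue from the 17-day CT26/BALB/c gavage study stained with hematoxylin and eosin. Nuclei, cytoplasm and cell morphology assessed by microscopy.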

Data set [8] deals with Mus musculus. Description: Induction of apoptosis in BALB/c mouse xenografted with CT26 cells assessed as nuclear chromatin margination at 50 mg/kg via oral gavage for 17 days by H&E staining based analysis. In kind it is functional, organism-based. An outline of the steps: as §2
The subject of data set [9] is Mus musculus. Briefly: Induction of apoptosis in BALB/c mouse xenografted with CT26 cells assessed as cell shrinkage at 50 mg/kg via oral gavage for 17 days by H&E staining based analysis. It is filed as functional, organism-based. An outline of the steps:
as §2

Data set [10] addresses Indoleamine 2,3-dioxygenase 1 (Mus musculus) (UniProt P28776). Description: Reversal of IDO1-mediated immunosuppression in mouse CT26 co-cultured with T-cells assessed as increase in IFN-gamma production measured after 48 hrs by ELISA. The procedure, abridged: as §1
In data set [11] the test system is CT26. Description: Antitumor activity against mouse CT26 cells xenografted in BALB/c mouse assessed as decrease in tumour growth at 50 mg/kg, po via gavage for 17 days by vernier caliper method. In kind it is functional, organism-based.

Chain of Tryptophan 2,3-dioxygenase (Homo sapiens) (P48775 whole entry, looked up): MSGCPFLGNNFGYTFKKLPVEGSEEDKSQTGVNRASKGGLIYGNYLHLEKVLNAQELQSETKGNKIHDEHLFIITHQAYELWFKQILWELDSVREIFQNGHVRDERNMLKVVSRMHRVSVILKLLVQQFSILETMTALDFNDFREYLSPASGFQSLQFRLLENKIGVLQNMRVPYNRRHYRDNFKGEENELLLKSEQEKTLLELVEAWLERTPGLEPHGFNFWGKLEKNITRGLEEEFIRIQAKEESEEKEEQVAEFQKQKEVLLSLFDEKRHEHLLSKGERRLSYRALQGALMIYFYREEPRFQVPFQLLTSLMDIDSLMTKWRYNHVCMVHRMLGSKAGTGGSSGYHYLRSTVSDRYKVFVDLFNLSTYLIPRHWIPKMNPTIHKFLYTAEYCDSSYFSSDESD

In data set [1], `OC(CC1c2ccccc2-c2cncn21)C1CCCCC1` (stereo not given) displayed an inhibition of under 20%.

With `O=c1[nH]cc(F)c(=O)[nH]1`, the outcome in the data set on CT26 [2] was Active.

On to `CCOc1ccc(/C=N/NC(=O)c2c(O)ccc3ccccc23)cc1`, for which the viability at 24 h, 30 µM in [3] is 112%. The half-inhibitory concentration (IC50) in data set [4] was determined as 27.3 µM.

For the molecule `Cc1ccc(-c2csc3ncn(CC(=O)Nc4cccc5ccccc45)c(=O)c23)cc1`, the viability at 24 h, 30 µM in data set [3] was determined as 99%. Also, the IC50 in data set [4] worked out at 20.1 µM.

With `O=C(Cn1cnc2scc(-c3ccc(F)cc3)c2c1=O)NC(=O)NCc1ccccc1`, in data set [3], the viability at 24 h, 30 µM is 100%. Moreover, the IC50 in [4] was over 30 µM.

As to `CCC(Nc1ccc(Cl)cc1C)C(=O)N/N=C/c1c(O)ccc2ccccc12` (stereo not given), in [3], the viability at 24 h, 30 µM was 105%. In addition, in data set [5], the Activity was determined as 6.7%. The IC50 in data set [4] stood at 2.1 µM. Further, the result in [6] was Active. In addition, the result with HeLa was inactive.

Consider `O=C(N/N=C/c1c(O)ccc2ccccc12)Nc1ccccc1`, for which the viability at 24 h, 30 µM in [3] stood at 102%. In data set [4], the IC50 was over 30 µM.

`Cc1sc2ncn(CC(=O)NCc3ccccc3)c(=O)c2c1-c1ccc(Br)cc1`: in [3], the viability at 24 h, 30 µM worked out at 84%.

Turning to `Oc1ccccc1CN1CCCC(c2n[nH]cc2-c2ccc(Cl)cc2)C1` (stereo not given), the viability at 24 h, 30 µM in data set [3] was 101%. The concentration for half-maximal inhibition (IC50) in data set [4] is 18.6 µM.

Regarding `O=C(Cn1cnc2scc(-c3ccccc3)c2c1=O)NC(=O)Nc1ccccc1`, the viability at 24 h, 30 µM in data set [3] came out at 85%. Moreover, the IC50 in [4] is over 30 µM.

For the molecule `Fc1ccc(C2=Nn3c(CNc4ccc5c(c4)OCO5)nnc3SC2)cc1`, in data set [3], the viability at 24 h, 30 µM came out at 100%.

Turning to `COc1ccc(CC(=O)N/N=C/c2c(O)ccc3ccccc23)cc1`, in [3], the viability at 24 h, 30 µM stood at 91%. For the same molecule, the IC50 in data set [4] is over 30 µM.

With `COc1cccc(NCc2nnc3n2N=C(c2ccc(Br)cc2)CS3)c1`, the viability at 24 h, 30 µM in [3] was found to be 101%. Also, the IC50 in data set [4] amounted to 20.6 µM.

`CCC(Nc1ccc(Cl)cc1C)C(=O)N/N=C/c1cccc2ccccc12` (stereo not given): the IC50 in [4] was determined as 2.2 µM.

In the case of `COc1ccccc1C(=O)N/N=C/c1c(O)ccc2ccccc12`, the viability at 24 h, 30 µM in data set [3] amounted to 100%. Besides, the IC50 in data set [4] stood at 11.3 µM.

Consider `CCNC(=O)C(=O)N/N=C/c1c(O)ccc2ccccc12`, for which, in data set [3], the viability at 24 h, 30 µM stood at 102%. Moreover, the IC50 in [4] is over 30 µM.

As to `COc1ccc(NC(=O)Cn2cnc3scc(-c4ccc(OC)c(OC)c4)c3c2=O)cc1`, the viability at 24 h, 30 µM in data set [3] amounted to 101%. Also, the IC50 in data set [4] was found to be 5.6 µM.

In the case of `O=C(N/N=C/c1c(O)ccc2ccccc12)C(=O)Nc1cccc(C(F)(F)F)c1`, the viability at 24 h, 30 µM in [3] turned out to be 59%.

For the molecule `O=C(Cn1cnc2scc(-c3ccc(Cl)cc3)c2c1=O)NCc1ccco1`, in data set [3], the viability at 24 h, 30 µM stood at 108%. For the same molecule, the IC50 in data set [4] was found to be 12.4 µM.

Turning to `Cc1ccc(OCC(=O)N/N=C/c2c(O)ccc3ccccc23)c(C)c1`, in data set [3], the viability at 24 h, 30 µM was determined as 80%. Moreover, the IC50 in data set [4] was over 30 µM.

Consider `Cc1ccccc1NC(=O)c1cc2ccccc2c(/C=N/Nc2nc3ccccc3s2)c1O`, for which the viability at 24 h, 30 µM in [3] stood at 101%.

Turning to `CCC(Nc1ccc(Cl)cc1C)C(=O)N/N=C/c1ccccc1O` (stereo not given), the inhibition in data set [1] was under 20%. Also, the result in the data set on HeLa was inactive.

As to `Cc1nc2ccccc2n1Cc1nnc2n1N=C(c1ccc(Cl)cc1)CS2`, the viability at 24 h, 30 µM in [3] was determined as 85%.

`NS(=O)(=O)NCCNc1nonc1/C(=N/O)Nc1ccc(F)c(Br)c1` showed an inhibition in data set [1] of under 20%.

Regarding `c1ccc(C2=Nn3c(CN4CCc5ccccc54)nnc3SC2)cc1`, the viability at 24 h, 30 µM in data set [3] was found to be 98%. For the same molecule, in [4], the IC50 is over 30 µM.

Consider `NS(=O)(=O)c1ccc(NC(=O)Cn2cnc3scc(-c4ccco4)c3c2=O)cc1`, for which the viability at 24 h, 30 µM in data set [3] was 77%.

Turning to `CN(C)c1ccc(/C=C(/NC(=O)c2ccccc2Cl)C(=O)N/N=C/c2c(O)ccc3ccccc23)cc1`, the viability at 24 h, 30 µM in data set [3] was determined as 66%.

Consider `O=C(CSc1ccc(Cl)cc1)N/N=C/c1c(O)ccc2ccccc12`, for which, in [3], the viability at 24 h, 30 µM stood at 106%. Further, the IC50 in data set [4] was found to be 6 µM.

With `COc1cccc(NCc2nnc3n2N=C(c2cccc(OC)c2)CS3)c1`, in data set [3], the viability at 24 h, 30 µM amounted to 104%. Also, the IC50 in data set [4] is over 30 µM.

Consider `Cc1ccc(C2=Nn3c(CNc4ccc(F)cc4)nnc3SC2)cc1`, for which the viability at 24 h, 30 µM in [3] came to 110%.

`COc1ccccc1N(CC(=O)N/N=C/c1c(O)ccc2ccccc12)S(C)(=O)=O`: in data set [3], the viability at 24 h, 30 µM was 89%. Also, the IC50 in [4] is over 30 µM.

For the molecule `COc1ccccc1NCC(=O)N/N=C/c1c(O)ccc2ccccc12`, in data set [3], the viability at 24 h, 30 µM is 114%. For the same molecule, in data set [4], the half-maximal inhibitory concentration (IC50) was found to be 8.6 µM.

In the case of `NS(=O)(=O)NCCNc1nonc1C(=NO)Nc1ccc(F)c(Br)c1` [EPACADOSTAT], in data set [3], the viability at 24 h, 30 µM worked out at 92%.

For the molecule `CCOc1ccc(NCc2nnc3n2N=C(c2cccs2)CS3)cc1`, the viability at 24 h, 30 µM in [3] was determined as 101%. Also, the IC50 in data set [4] is over 30 µM.

In the case of `Cc1ccc(NCc2nnc3n2N=C(c2ccc(Cl)cc2)CS3)cc1`, in data set [3], the viability at 24 h, 30 µM amounted to 100%.

In the case of `Oc1ccc2ccccc2c1/C=N/Nc1nccs1`, the viability at 24 h, 30 µM in [3] came to 99%. In data set [4], the IC50 was over 30 µM.

Consider `O=C(Cc1ccccc1)N/N=C/c1c(O)ccc2cc([N+](=O)[O-])ccc12`, for which the viability at 24 h, 30 µM in [3] is 108%. In data set [4], the IC50 turned out to be 4.8 µM. The inhibition in data set [1] is under 20%. For the same molecule, the result in the data set on HeLa was inactive.

As for `COc1ccc(NC(=O)Cn2cnc3scc(-c4ccc(C)cc4)c3c2=O)cc1`, in [3], the viability at 24 h, 30 µM turned out to be 107%. Besides, the Activity in [5] was found to be 10.8%. In addition, the result (in the data set with Mus musculus [7]; in the data set with Mus musculus [8]; with Mus musculus [9]; in [10]; in [6]) was Active. For the same molecule, the IC50 in data set [4] stood at 3.2 µM. The inhibition in data set [1] was under 20%. In the data set on HeLa, the outcome was inactive. Also, the inhibition entry in the data set on CT26 [11] is “Active”.

For `O=C(Cc1ccc([N+](=O)[O-])cc1)N/N=C/c1c(O)ccc2ccccc12`, the viability at 24 h, 30 µM in [3] worked out at 106%. Moreover, the IC50 in data set [4] turned out to be 10.3 µM.

For the molecule `CN(C)c1ccc(C(=O)N/N=C/c2c(O)ccc3ccccc23)cc1`, the viability at 24 h, 30 µM in data set [3] stood at 114%. Further, the IC50 in data set [4] is 21.1 µM.

One may read the inhibition as how much of the control response was suppressed. One may read the IC50 as the concentration that gives 50% inhibition.
